# Bioassay records as filed in PubChem BioAssay.
# An excerpt weighted towards active compounds, which were near 1.9% of everything screened.
# FID counter: compounds displacing fluorescent DNA intercalator, primary screen, artefact control for HCV NS3 helicase inhibitor project, biochemical, FID fluorescence; DNA fluorescent intercalator displacement; inhibition, % at 7.9 µM; 0.17% of 290,000 active; in the data active means inhibition above about 37%;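 further: 0% = vehicle and 100% = reference compound; higher means more ethidium bromide displaced from hairpin DNA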
# PP1 counter: PP1-alpha phosphatase inhibitors, primary screen, counter-screen for PP5 inhibitor project, biochemical, fluorescence, OMFP substrate, single point. inhibition, % at 6.7 µM. purified PP1alpha. 0.9% of 320,000 active;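 active means inhibition above the mean inhibition of all tested compounds plus 3 SD, computed separately for each screening campaign, cut at about 15% in these data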
# HCV NS3 hel inh: inhibitors of HCV NS3 helicase, primary screen, biochemical, Cy5 molecular beacon fluorescence. Hepatitis C virus NS3 helicase. NS3 helicase DNA unwinding. inhibition, % at 10.9 µM. 0.56% of 290,000 active. AID 1800, 2009;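 active means inhibition above the mean of all tested compounds plus 3 SD, set per campaign, cut at about 35% in these data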;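 further: 0% = DMSO wells and 100% = thioflavine S control wells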
#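 assay system = NS3 helicase fragment of HCV | buffer or medium = MOPS pH 6.5, MgCl2, DTT, Tween20, BSA | timing = 60 min unwinding reaction at 25 °C after ATP addition | signal = Cy5 beacon fluorescence read at start and 1 h | read-out basis = % inhibition of unwinding | control set = low DMSO, high thioflavine S at 110 µM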
# HIF act: HIF pathway transcriptional activators, primary screen, cell-based, U2OS HRE-luciferase, luminescence; U2OS HRE-luciferase reporter; normalized: DMSO 0%, desferrioxamine 100%; activation, % at 7.5 µM (by protocol); 0.32% of 300,000 active; AID 1910, 2009;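 active means mean activation of at least 10% of the iron chelator positive control signal, with at least half of replicates also reaching 10%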
# PP5 primary: PP5 phosphatase inhibitors, primary screen, biochemical, fluorescence; inhibition, % at 6.7 µM; 0.18% of 320,000 active; Serine/threonine-protein phosphatase 5 (Homo sapiens), P53041; AID 1987, 2009; purified PP5c, OMFP substrate fluorescence;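 active means inhibition above the campaign's mean inhibition across all tested compounds plus 3 SD, cut at about 9.5% in these data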;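 further: 0% = DMSO only and 100% = 100 µM cantharidin control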
# Target sequence (P53041 whole entry, looked up): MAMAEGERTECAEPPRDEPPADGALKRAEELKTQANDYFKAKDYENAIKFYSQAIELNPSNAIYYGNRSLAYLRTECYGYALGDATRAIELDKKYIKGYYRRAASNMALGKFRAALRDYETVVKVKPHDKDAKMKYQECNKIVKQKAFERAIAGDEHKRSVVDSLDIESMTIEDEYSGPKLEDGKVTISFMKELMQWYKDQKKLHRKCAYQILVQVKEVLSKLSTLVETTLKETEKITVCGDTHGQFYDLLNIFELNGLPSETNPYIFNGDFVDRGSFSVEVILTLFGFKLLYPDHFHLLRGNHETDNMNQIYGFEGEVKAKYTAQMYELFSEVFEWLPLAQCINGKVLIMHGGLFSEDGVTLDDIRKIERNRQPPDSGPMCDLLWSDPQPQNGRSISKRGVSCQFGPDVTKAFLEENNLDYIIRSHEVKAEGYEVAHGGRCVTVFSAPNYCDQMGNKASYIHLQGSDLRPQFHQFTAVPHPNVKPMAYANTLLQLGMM
# An asterisk follows results filed as active; nt = no result given.
SMILES,FID counter,PP1 counter,HCV NS3 hel inh,HIF act,PP5 primary
Cc1ccccc1-n1c(SCC(=O)N2CCOCC2)nc(O)c(Cc2ccccc2)c1=O,-27.0,-2.4,1.8,-0.3,0.5
O=C(CCSc1nc2ccccc2s1)N/N=C/c1c(O)ccc2ccccc12,-0.9,10.9,10.2,11.0*,1.6
COc1ccc(NC2CCCN(C(=O)CCN3Cc4ccccc4C3=O)C2)cc1 (stereo not given),-22.1,-4.1,20.0,-0.5,-0.1
COC(=O)C1C(=O)N2CCCSC2=C(C#N)C1c1cccs1 (stereo not given),-4.7,-2.0,8.4,35.1*,1.5
COc1ccc(C2NC(=S)NC3=C2CCCC3=C2SCCS2)cc1 (stereo not given),-23.1,2.6,7.7,235.5*,-0.2
COc1ccc(C(=O)NNC(=S)NC(=O)c2cccs2)cc1,-13.1,-0.7,7.9,-0.2,2.0
Cc1ccc(C)c(NC(=S)N/N=C/C(C)c2ccccc2)c1 (stereo not given),-26.1,-3.2,-6.7,0.2,-0.5
C=CCn1c(C)cc(C(=O)CSc2nnc(NCc3ccccc3)s2)c1C,-25.0,3.7,-3.4,1.4,11.6*
CNC[C@@H](Cc1ccccc1)NC[C@@H](CC1CCCCC1)NCCCc1ccccc1,38.2*,13.3,-81.1,-1.0,-0.2
CC1CC1C(=O)N(C)CC(=O)Nc1cccc(F)c1 (stereo not given),nt,2.5,nt,-1.3,0.0
CCOc1ccc(Nc2cc(Nc3ccccc3OCC)nc(C=C(C#N)C#N)n2)cc1,0.3,2.3,4.1,0.0,0.0
CCN(CC)CCSc1nc2ccccc2c(=S)n1-c1ccccc1,44.7*,7.0,-69.7,-0.1,-1.2
Cc1nn(C)cc1C1C2=C(CC(C)(C)CC2=O)OC2=C1C(=O)CC(C)(C)C2,-16.8,-3.5,-5.4,0.0,0.1
O=C1c2ccccc2C(O)(c2ccccc2)N1c1ccncc1 (stereo not given),-12.0,15.7*,-4.6,-0.4,-0.6
CC1(C)COCN1S(=O)(=O)c1ccc(C(=O)Nc2nnc(-c3ccc(Cl)s3)o2)cc1,-5.5,12.1,3.6,-0.6,2.4
CCOC(=O)C1=c2s/c(=C\c3ccncc3)c(=O)n2C(N)=C(C(=O)OC)C1c1ccncc1 (stereo not given),-7.0,1.6,-0.3,-0.5,1.9
CCOC(=O)c1[nH]c2ccccc2c1NC(=O)Nc1ccc(OC)cc1,2.2,7.4,-1.2,-0.1,-0.7
CCOc1ccc(NCc2cccn2-c2nnc(N3CCC(C(=O)NCCCN4C(C)CCCC4C)CC3)s2)cc1 (stereo not given),41.3*,-4.3,-81.4,nt,-0.2
CCN(CC(=O)Nc1ccc2c(c1)OCCO2)CC(=O)Nc1ccc2c(c1)OCO2,-23.5,0.6,-0.2,54.0*,-0.4
O=c1c2c3c(sc2nc(N2CCNCC2)n1-c1cccc(Cl)c1)CCCCC3,9.3,15.2*,-58.6,0.7,1.2
O=[N+]([O-])c1ccc(Nc2nc(N/N=C/c3cccc(F)c3)nc(N3CCCC3)n2)cc1,0.8,8.3,-44.4,0.4,1.0
Nc1cc(OC(=O)c2cccs2)nn1S(=O)(=O)c1ccccc1,3.1,15.5*,-8.5,-0.8,2.3
CCN(CC)CCCNC(=O)C1c2ccccc2C(=O)N(C)C1c1ccc(OC)cc1 (stereo not given),6.2,2.8,-13.0,795.0*,1.1
CN(C)S(=O)(=O)c1cccc(-c2nn(-c3ccccc3)cc2/C=C2\SC(=S)NC2=O)c1,-12.6,16.6*,32.5,nt,3.7
CC(C)c1nc(CNC(=O)CCc2nnc(-c3ccsc3)o2)cs1,-11.2,2.9,-7.9,49.4*,0.6
SMILES,FID counter,PP1 counter,HCV NS3 hel inh,HIF act,PP5 primary
C#CCOCCOCCOCCNc1nc(N2CCN(C(=O)C([C@@H](C)CC)n3cc(C(N)CO)nn3)CC2)nc(N2CCN(C(=O)[C@H](CCC(=O)O)n3cc(C(N)CC(C)C)nn3)CC2)n1 (stereo not given in full),9.6,-1.2,2.4,0.1,0.4
Cc1ccc(-c2nc3s/c(=C\c4ccco4)c(=O)n3n2)cc1,-8.2,-0.4,16.9,nt,0.6
CC(=O)c1cccc(NS(=O)(=O)c2ccc(-c3cc(C)no3)s2)c1,-23.8,1.8,-2.8,44.2*,2.9
CCCC1CCC(c2nc(-c3cccnc3)no2)CC1 (stereo not given),0.3,-1.4,-15.3,1.3,-1.6
COC(=O)C1=C[C@@H](C(=O)OC)[C@@H]2C3=C(C(=O)[C@]2(C)NC(=O)c2ccccc2)[C@H](C)n2c(=O)n(-c4ccccc4)c(=O)n2[C@@H]3C1,nt,-5.4,nt,1.6,2.9
O=C(N/N=C/c1c(O)ccc2ccccc12)c1cccc(C(F)(F)F)c1,0.3,-2.8,10.3,13.9*,-8.5
C#CCOCCOCCOCCNc1nc(N2CCN(C(=O)[C@H](CCCCN)n3cc([C@@H](N)C(C)CC)nn3)CC2)nc(N2CCN(C(=O)[C@H](CCCCN)n3cc([C@@H](N)CO)nn3)CC2)n1 (stereo not given in full),66.2*,14.3,-33.4,-0.4,3.1
Clc1ccccc1C1Nc2cccc3cccc(c23)N1,-9.1,8.2,12.0,-14.0,2.6
COc1ccc(C(=O)/C=C/C(=O)N(Cc2ccccc2OC)C(C(=O)NC2CCCCC2)c2ccncc2)c(O)c1 (stereo not given),-39.6,4.4,-6.3,0.4,-0.2
CN(CC(=O)NC(=O)NC1CCCCC1)CC(=O)Nc1ccc(Cl)cc1,nt,-1.5,nt,nt,3.2
COc1ccc(N(CC(=O)NCc2ccc(F)cc2)C(=O)Cn2nnc(-c3ccc(C)o3)n2)cc1OC,-37.0,-1.2,-7.8,0.4,0.0
COc1cc(OC)cc(C(=O)N2CCC(n3c(C)nc4cc(F)ccc43)CC2)c1,-24.3,1.7,-6.0,-0.6,0.4
O=C(O)CN1C(=O)/C(=C/C=C/c2ccccc2)SC1=S,-21.8,2.3,22.5,0.6,2.6
Cc1c(C(=O)N2CC3(CC(c4cccc(NC(=O)CC(c5ccccc5)c5ccccc5)c4)=NO3)C[C@@H]2C(N)=O)cc([N+](=O)[O-])cc1[N+](=O)[O-] (stereo not given in full),nt,16.0*,nt,-0.7,4.1
Cc1cc(C)c(NC(=O)c2cc(C(=O)O)ccc2C(=O)O)c([N+](=O)[O-])c1,3.3,-5.1,6.6,-0.3,0.0
CCOc1ccc(N2CC(C(=O)Nc3nnc(Cc4ccc(OC)cc4)s3)CC2=O)cc1 (stereo not given),-43.1,16.1*,-5.8,0.1,3.1
Cc1ccc(Nc2cc(C)c3ccc(O)cc3n2)cc1C,5.2,17.0*,-62.4,1.5,4.1
O=C(OC[C@H]1O[C@@H](OC(=O)c2cc(O)c(O)c(OC(=O)c3cc(O)c(O)c(O)c3)c2)[C@H](OC(=O)c2cc(O)c(O)c(OC(=O)c3cc(O)c(O)c(O)c3)c2)[C@@H](OC(=O)c2cc(O)c(O)c(OC(=O)c3cc(O)c(O)c(O)c3)c2)[C@@H]1OC(=O)c1cc(O)c(O)c(OC(=O)c2cc(O)c(O)c(O)c2)c1)c1cc(O)c(O)c(OC(=O)c2cc(O)c(O)c(O)c2)c1,nt,82.1*,nt,nt,4.4
O=C(NCc1ccco1)C(=O)NCC1OCCN1S(=O)(=O)c1ccc(F)cc1 (stereo not given),-5.6,4.1,5.8,0.0,-2.2
